Measurements as given in ChEMBL document CHEMBL5724801, “EUbOPEN Chemogenomics Library - Multiplex” (2024).
“And” between values parts separate entries of the source, which are not always exact repeats. Equal entries are not always repeated.

Test system: HEK-293T
Experiment: Multiplex assay against HEK293T
Type: toxicity, cell-based
Settings: human
In short: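 Phenotypes for tubulin, mitochondrial mass and membrane permeability are expressed as per cents of healthy-nucleus cells. Cells were stained live at seeding with Hoechst33342, BioTracker Green Microtubule Cytoskeleton Dye, MitoTracker Red and Annexin V Alexa Fluor 680, then imaged after compound addition on a CQ1 microscope at 37°C and 5% CO2. Machine-learning gating in CellPathfinder separated Hoechst high-intensity objects from normal cells, divided normal cells by nuclear state (healthy, pyknosed, fragmented) and divided pyknosed cells into mitotic or apoptotic.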

[1] = 12 h, 1 µM, compound concentration 1 uM
[2] = 12 h, 10 µM, compound concentration 10 uM
[3] = 24 h, 1 µM, compound concentration 1 uM
[4] = 24 h, 10 µM, compound concentration 10 uM
[5] = 48 h, 1 µM, compound concentration 1 uM
[6] = 48 h, 10 µM, compound concentration 10 uM

What does the source list for `Clc1ccccc1C(c1ccccc1)(c1ccccc1)n1cccn1`?
Population Apoptotic (%) [1]: 7.87% and 11.11%; Population Fragmented Nuclei (%) [1]: 1.79% and 6.3%; Population Hoechst High Intensity Objects (%) [1]: 0%; Population Membrane Permeable-Phenotype (%) [1]: 0% and 5%; Population Mitochondria Different-Phenotype (%) [1]: 33.99% and 35%; Population Mitotic Cells (%) [1]: 92.13% and 88.89%; Population Normal (%) [1]: 100%; Population Pyknosed Nuclei (%) [1]: 37.8% and 77.95%; Total Cell Count [1]: 336 and 127; Population Apoptotic (%) [2]: 10.45% and 10.49%; Population Fragmented Nuclei (%) [2]: 2.33% and 0.57%; Population Hoechst High Intensity Objects (%) [2]: 0.33% and 0%; Population Membrane Permeable-Phenotype (%) [2]: 0%; Population Mitochondria Different-Phenotype (%) [2]: 33.96% and 33.33%; Population Mitotic Cells (%) [2]: 89.55% and 89.51%; Population Normal (%) [2]: 99.67% and 100%; Population Pyknosed Nuclei (%) [2]: 44.67% and 82.18%; Total Cell Count [2]: 301 and 174; Population Apoptotic (%) [3]: 11.32% and 14.85%; Population Fragmented Nuclei (%) [3]: 0.96% and 6.08%; Population Hoechst High Intensity Objects (%) [3]: 0.19% and 0%; Population Membrane Permeable-Phenotype (%) [3]: 0.49% and 2.63%; Population Mitochondria Different-Phenotype (%) [3]: 14.43% and 13.16%; Population Mitotic Cells (%) [3]: 88.68% and 85.15%; Population Normal (%) [3]: 99.81% and 100%; Population Tubulin-Different-Phenotype (%) [3]: 9.78% and 7.89%; Population Apoptotic (%) [4]: 19.64% and 15.94%; Population Fragmented Nuclei (%) [4]: 2.8% and 0.54%; Population Healthy Nuclei (%) [4]: 71.1% and 24.46%; Population Hoechst High Intensity Objects (%) [4]: 0.23% and 0%; Population Membrane Permeable-Phenotype (%) [4]: 1.31% and 0%; Population Mitochondria Different-Phenotype (%) [4]: 27.87% and 13.33%; Population Mitotic Cells (%) [4]: 80.36% and 84.06%; Population Normal (%) [4]: 99.77% and 100%; Population Pyknosed Nuclei (%) [4]: 26.11% and 75%; Total Cell Count [4]: 430 and 184; Population Apoptotic (%) [5]: 7.89% and 12.96%; Population Fragmented Nuclei (%) [5]: 3.42% and 3.98%; Population Healthy Nuclei (%) [5]: 87.9% and 72.12%; Population Hoechst High Intensity Objects (%) [5]: 0% and 1.74%; Population Membrane Permeable-Phenotype (%) [5]: 5.37% and 2.45%; Population Mitochondria Different-Phenotype (%) [5]: 12.03% and 23.31%; Population Mitotic Cells (%) [5]: 92.11% and 87.04%; Population Normal (%) [5]: 100% and 98.26%; Population Pyknosed Nuclei (%) [5]: 8.68% and 23.89%; Population Apoptotic (%) [6]: 9.93% and 27.4%; Population Fragmented Nuclei (%) [6]: 4.13% and 2.25%; Population Healthy Nuclei (%) [6]: 81.99% and 70.41%; Population Hoechst High Intensity Objects (%) [6]: 0%; Population Membrane Permeable-Phenotype (%) [6]: 8.52% and 2.66%; Population Mitochondria Different-Phenotype (%) [6]: 24.73% and 43.09%; Population Mitotic Cells (%) [6]: 90.07% and 72.6%; Population Normal (%) [6]: 100%; Population Pyknosed Nuclei (%) [6]: 13.88% and 27.34%

How did the “Population Apoptotic (%)” value [1] turn out when `Cl.c1ccc2c(c1)CCC[C@H]2Nc1nc2ccccc2[nH]1` was run?
Its value is 12.41% and 9.85%.

And the “Population Fragmented Nuclei (%)” value [1]?
Its value is 1.91% and 2.52%.

And the “Population Hoechst High Intensity Objects (%)” value [1]?
The value was 0.95% and 0.62%.

And the “Population Membrane Permeable-Phenotype (%)” value [1]?
Its value is 0.58% and 0%.

What about the “Population Mitotic Cells (%)” value [1] of the same compound?
The value was 87.59% and 90.15%.

What about the “Population Normal (%)” value [1] of the same compound?
The value was 99.05% and 99.38%.

What about the “Population Pyknosed Nuclei (%)” value [1] of the same compound?
Its value is 43.63% and 83.02%.

And the “Total Cell Count” value [1]?
Its value is 317 and 160.

And the “Population Apoptotic (%)” value [2]?
Its value is 7.19% and 13.79%.

And the “Population Fragmented Nuclei (%)” value [2]?
The value was 2.56% and 5.8%.

And the “Population Hoechst High Intensity Objects (%)” value [2]?
Its value is 0.57% and 0%.

And the “Population Membrane Permeable-Phenotype (%)” value [2]?
The value was 0%.

What about the “Population Mitotic Cells (%)” value [2] of the same compound?
Its value is 92.81% and 86.21%.

And the “Population Normal (%)” value [2]?
The value was 99.43% and 100%.

What about the “Population Pyknosed Nuclei (%)” value [2] of the same compound?
The value was 47.58% and 84.06%.

And the “Total Cell Count” value [2]?
The value was 353 and 138.

And the “Population Apoptotic (%)” value [3]?
Its value is 15.19% and 12.5%.

And the “Population Fragmented Nuclei (%)” value [3]?
The value was 2.28% and 0.59%.

And the “Population Healthy Nuclei (%)” value [3]?
The value was 64.94% and 28.82%.

What about the “Population Hoechst High Intensity Objects (%)” value [3] of the same compound?
Its value is 0%.

And the “Population Membrane Permeable-Phenotype (%)” value [3]?
Its value is 1.6% and 2.04%.

And the “Population Mitotic Cells (%)” value [3]?
Its value is 84.81% and 87.5%.

What about the “Population Normal (%)” value [3] of the same compound?
The value was 100%.

What about the “Population Pyknosed Nuclei (%)” value [3] of the same compound?
The value was 32.78% and 70.59%.

What about the “Population Tubulin-Different-Phenotype (%)” value [3] of the same compound?
The value was 15.97% and 10.2%.

And the “Total Cell Count” value [3]?
The value was 482 and 170.

And the “Population Apoptotic (%)” value [4]?
The value was 10.9% and 23.53%.

And the “Population Fragmented Nuclei (%)” value [4]?
Its value is 2.57% and 5.7%.

And the “Population Hoechst High Intensity Objects (%)” value [4]?
Its value is 0%.

And the “Population Membrane Permeable-Phenotype (%)” value [4]?
Its value is 2.68% and 0%.

And the “Population Mitochondria Different-Phenotype (%)” value [4]?
The value was 18.75% and 10%.

And the “Population Mitotic Cells (%)” value [4]?
The value was 89.1% and 76.47%.

And the “Population Normal (%)” value [4]?
Its value is 100%.

And the “Population Pyknosed Nuclei (%)” value [4]?
Its value is 30.89% and 75.32%.

And the “Population Tubulin-Different-Phenotype (%)” value [4]?
Its value is 23.81% and 10%.

What about the “Population Apoptotic (%)” value [5] of the same compound?
The value was 8.15% and 21.05%.

What about the “Population Fragmented Nuclei (%)” value [5] of the same compound?
The value was 2.18% and 2.63%.

And the “Population Healthy Nuclei (%)” value [5]?
Its value is 84.41% and 64.04%.

And the “Population Hoechst High Intensity Objects (%)” value [5]?
The value was 0% and 0.44%.

What about the “Population Membrane Permeable-Phenotype (%)” value [5] of the same compound?
Its value is 3.88% and 2.74%.

And the “Population Mitochondria Different-Phenotype (%)” value [5]?
Its value is 18.59% and 17.81%.

And the “Population Mitotic Cells (%)” value [5]?
The value was 91.85% and 78.95%.

What about the “Population Normal (%)” value [5] of the same compound?
The value was 100% and 99.56%.

And the “Population Pyknosed Nuclei (%)” value [5]?
The value was 13.41% and 33.33%.

And the “Population Fragmented Nuclei (%)” value [6]?
Its value is 2.01% and 3.85%.

What about the “Population Healthy Nuclei (%)” value [6] of the same compound?
Its value is 79.3% and 55.49%.

And the “Population Hoechst High Intensity Objects (%)” value [6]?
Its value is 0.32% and 0%.

What about the “Population Membrane Permeable-Phenotype (%)” value [6] of the same compound?
Its value is 5.99% and 1.98%.

What about the “Population Mitochondria Different-Phenotype (%)” value [6] of the same compound?
Its value is 26.23% and 33.66%.

What about the “Population Mitotic Cells (%)” value [6] of the same compound?
Its value is 94.35% and 78.38%.

What about the “Population Normal (%)” value [6] of the same compound?
The value was 99.68% and 100%.

What about the “Population Pyknosed Nuclei (%)” value [6] of the same compound?
The value was 18.69% and 40.66%.
